Screens as filed in PubChem.
CHO parental Ca – counter-screen for OX1R antagonists: effect in parental CHO cells | parental CHO-K1, ATP-induced calcium, Fluo-8 fluorescence | inhibition, % at 5.6 µM | hit rate 0.63% among 330,000 | AID 463079;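 active means inhibition above that plate's mean sample inhibition plus 3 SD, cut at about 26% in these data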;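 further: 0% = ATP-challenged DMSO wells and 100% = DMSO wells without ATP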
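Measured by: calcium-sensitive Fluo-8 fluorescence / Test system: CHO parental line / Controls: ATP-challenged DMSO wells low, unchallenged DMSO wells high / Measure: % inhibition / Compound: single nominal dose of 5.6 µM per compound / Replicates: single well per compound, no replicates / Reagent: ATP as calcium-mobilizing challenge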
OX1R antag-1 – OX1R (human) antagonism. OX1R-expressing cells, FRET antagonist read-out. inhibition, % at 6.6 µM. hit rate 1.8% among 330,000; in the data active means inhibition mostly above about 38%, no sharp cut-off; inactive means mostly below about 40%;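 further: 0% = agonist challenge alone and 100% = reference antagonist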
TAAR1 antagonist – antagonists of human TAAR1. CHO RD-HGA16 TAAR1, Fluo-8 calcium fluorescence, antagonist. inhibition, % at 3 µM. hit rate 1.5% among 360,000. AID 624466;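 active means inhibition above a per-plate cutoff, the mean inhibition of test compounds on that plate plus 3 SD, cut at about 49% in these data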;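 further: 0% = DMSO plus EC80 beta-PEA response and 100% = DMSO alone without agonist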
Target sequence (Q96RJ0 whole entry, looked up): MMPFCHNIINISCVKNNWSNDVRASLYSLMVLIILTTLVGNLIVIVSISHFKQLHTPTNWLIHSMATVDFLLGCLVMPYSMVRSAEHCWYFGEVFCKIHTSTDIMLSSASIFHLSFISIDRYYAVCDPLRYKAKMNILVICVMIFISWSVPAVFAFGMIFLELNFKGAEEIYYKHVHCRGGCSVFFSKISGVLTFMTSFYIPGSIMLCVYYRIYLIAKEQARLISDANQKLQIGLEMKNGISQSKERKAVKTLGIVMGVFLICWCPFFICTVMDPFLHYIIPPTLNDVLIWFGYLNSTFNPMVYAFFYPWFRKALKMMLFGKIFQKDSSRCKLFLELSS
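Test system – hTAAR1-expressing CHO RD-HGA16 cells, Gα16-coupled · Also added – β-PEA at EC80 concentration, post-compound challenge · Compound – 3 µM, single point · Incubation – dye loading 75 min at 37 °C, then 30 min room temperature · Measured by – Fluo-8 intracellular calcium dye fluorescence, real-time kinetic reads · Benchmarks – vehicle and agonist controls · Replicates – singlicate, one well per test compound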
GPR7 antagonist – antagonists of human GPR7 (neuropeptides B/W receptor 1); GPR7-expressing cells, fluorescence antagonist assay; hit rate 1.1% among 290,000; P48145; inhibition, % at 4.4 µM; in the data active means inhibition above about 16%, passing the limit was not always enough;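 further: cells stimulated with the agonist NPW; 0% = agonist with vehicle and 100% = vehicle without agonist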
Target sequence (P48145 whole entry, looked up): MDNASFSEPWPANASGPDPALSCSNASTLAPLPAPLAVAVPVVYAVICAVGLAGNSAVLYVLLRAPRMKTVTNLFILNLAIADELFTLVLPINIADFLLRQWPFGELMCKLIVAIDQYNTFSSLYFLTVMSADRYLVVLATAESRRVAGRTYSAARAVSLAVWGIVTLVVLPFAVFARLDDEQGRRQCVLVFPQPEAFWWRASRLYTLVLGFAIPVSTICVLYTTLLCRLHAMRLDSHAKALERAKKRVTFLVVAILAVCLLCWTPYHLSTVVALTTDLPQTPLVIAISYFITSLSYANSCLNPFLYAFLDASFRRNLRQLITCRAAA
OX1R antag-2 – human HCRTR1 antagonism. inhibition, % at 5 µM. hit rate 0.43% among 330,000. CHO/OX1R cells, Fluo-8 calcium fluorescence, orexin A;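 active means inhibition above its plate's threshold, mean inhibition of all tested compounds on the plate plus 3 SD, cut at about 37% in these data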;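 further: 0% = orexin A challenge wells and 100% = SB-334867-A antagonist wells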
TAAR1 ag – human TAAR1 agonism; CHO RD-HGA16 TAAR1, Fluo-8 calcium fluorescence; vehicle wells 0%, saturating PEA agonist 100%; activation, % at 3 µM; hit rate 0.99% among 360,000; AID 624467;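 active means activation above the mean activation of all test compounds in the run plus 3 SD, cut at about 38% in these data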
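System: CHO-derived RD-HGA16 cells with stable Gα16 and human TAAR1 / Times: 17-24 h plating, Fluo-8 75 min 37 °C, 30 min RT / Technique: calcium-sensitive Fluo-8 signal, excitation 470-495, emission 515-575 nm / Measure: % activation relative to PEA EC100 response / Benchmarks: DMSO and PEA EC100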
An asterisk follows results filed as active; / = not tested or not shown; ! = repeats disagree. In the library only some 4.5% were active in any assay of this set; here they are far more common.

SMILES | CHO parental Ca | OX1R antag-1 | TAAR1 antagonist | GPR7 antagonist | OX1R antag-2 | TAAR1 ag
CC(C)OCCCNC(=O)CN1C(=O)/C(=C/c2ccccc2)Sc2ccccc21 | -18 | 69* | 18 | -8 | 19 | 3
S=C(SCc1c(Cl)cccc1Cl)N1CCSCC1 | / | / | -22 | / | / | 0
Oc1c(Br)cc(Br)cc1CNc1cccc2cccnc12 | -9 | 29* | -5 | -6 | 5 | 4
O=C(CNC(=O)c1ccc(Br)cc1)OC1CCOC1=O (centres undefined) | / | / | -4 | / | / | 1
CC(=O)Nc1c(Br)cc2c(c1Br)Cc1cc([N+](=O)[O-])ccc1-2 | / | / | 9 | / | / | 1
O=C(C1=C(O)C(=O)N(CCN2CCOCC2)C1c1ccccn1)c1cccs1 (centres undefined) | 3 | 59* | -5 | -6 | -5 | 8
CCO[C@@H]1OC(C(=O)NCc2ccccc2)=C[C@H](c2csc3ccccc23)[C@H]1CCCO | 2 | 30 | 54* | 11 | 10 | 25
O=C(CN1CCN(C(C(=O)Nc2ccc(F)cc2)c2ccccc2)CC1)NC1CC1 (centres undefined) | -9 | -1 | 10 | / | -12 | 2
CCn1c2ccccc2c2cc(/C=N/NC(=O)c3ccccc3)ccc21 | -22 | 92* | 9 | -2 | 67* | 17
Cc1nc2ccccc2n1Cc1ccc(Cl)cc1 | 31* | 43 | -2 | 16 | 4 | 2
C[C@@H](NC(=O)c1nc[nH]c1C(=O)NCCCCCNC(=O)OC(C)(C)C)c1ccccc1 | -26 | 7 | 23 | / | -12 | 10
O=C(Nc1ccc(C(=O)O)cc1)/C(=C\C=C\c1ccccc1)NC(=O)c1ccccc1Br | 6 | 18 | 59* | -7 | 8 | 2
Cc1cc(C)cc(NC(=O)C2CCCCN2S(=O)(=O)c2ccccc2)c1 (centres undefined) | / | / | -8 | / | / | -2
Cc1ccccc1C(=O)N1CCN(c2ccc(NC(=O)CSc3ccc(Cl)cc3)cc2)CC1 | 31* | 23 | 53* | 6 | 13 | 14
Cc1cc(C(=O)COc2ccccc2C(N)=O)c(C)n1CC1CCCO1 (centres undefined) | 34* | 45 | 19 | 6 | 34 | 10
O=C(O)Cn1c(O)c(C2=c3ccccc3=NC2=O)sc1=O | -3 | 47* | 12 | 2 | -9 | 0
CN(C)c1ccc(N=Nc2ccccc2C(=O)OCC(=O)N(C)c2ccccc2)cc1 | 34* | 21 | 62* | -5 | 1 | 17
CC1(C(=O)NCc2ccc3c(c2)OCO3)CCN1C(=O)Cc1ccc(Cl)cc1Cl (centres undefined) | / | / | -6 | / | / | 4
COc1ccc(C(=O)CCc2ccccc2)c(O)c1 | -13 | 42 | -42 | / | -11 | 0
O=c1cc(CCl)nc(Cc2c(Cl)cccc2Cl)[nH]1 | 5 | 20 | -21 | / | -2 | 2
CCC(CC)C(=O)N(C)c1c(C)nc2c(OCC(=O)C(C)(C)C)cccn12 | / | / | 10 | / | / | 1
CN(Cc1ccccc1)S(=O)(=O)c1ccc(NS(C)(=O)=O)cc1 | 9 | 8 | 3 | 4 | 9 | 2
S=C(NCc1ccc(Cl)cc1Cl)NC1CCCCC1 | 28* | 11 | 30 | -8 | 8 | 12
Nc1cc2c3c(cccc3c1)C(=O)N(CCN1CCCC1)C2=O | 0 | 43* | 5 | 15 | 4 | -1
O=C1Cc2cccc(=O)c(O)c2C(=O)O1 | / | / | -14 | / | / | 2
SMILES | CHO parental Ca | OX1R antag-1 | TAAR1 antagonist | GPR7 antagonist | OX1R antag-2 | TAAR1 ag
O=C(N/N=C/c1cccc(O)c1)c1ccc(COc2cccc3cccnc23)cc1 | -21 | 14 | 10 | -16 | -21 | 19
COC(=O)c1cc(C(=O)OCC(=O)NCc2cccs2)cc([N+](=O)[O-])c1 | -18 | 31* | -9 | / | -22 | 3
OC1Cc2ccccc2C1Nc1cccc(C(F)(F)F)c1 (centres undefined) | / | / | 8 | / | / | -1
O=c1[nH]c2ccccc2cc1CN(c1ccccc1)S(=O)(=O)c1ccccc1 | -28 | 7 | 7 | 0 | -26 | 5
Cc1c(C(=O)O)nn(-c2ccccc2)c(=O)c1C#N | -3 | 60* | 5 | -11 | -6 | 0
O=Cc1c[nH]c2cccc(OCc3ccccc3)c12 | / | / | 49* | / | / | -2
O=C(Nc1cccnc1)C1CCCN(S(=O)(=O)c2cccc3nsnc23)C1 (centres undefined) | 15 | 58* | 12 | -11 | -19 | 5
Cc1ccc(-n2ccnc(SCC(=O)NCCc3ccccc3)c2=O)cc1F | -17 | 17 | -37 | / | -5 | 37*
COC(=O)[C@H](CC(C)C)NC(=O)CC[C@H]1O[C@@H](n2cc(C)c(=O)[nH]c2=O)C[C@@H]1O | / | / | -7 | / | / | 0
CN(C(=O)c1ccc(NC(=O)Cc2ccc(NC(=O)C3CCN(S(=O)(=O)c4cccc([N+](=O)[O-])c4)CC3)cc2)cc1)C1CCCC1 | / | / | -17 | / | / | 1
OC(c1ccc(F)cc1)c1ncc(-c2ccc3ccccc3c2)[nH]1 (centres undefined) | / | / | -17 | / | / | 7
O=[N+]([O-])c1ccc2nc(-c3ccc(Cl)cc3)n(OCc3ccccc3)c2c1 | -11 | 15 | 18 | 4 | -5 | 39*
CCCc1nc2sc3ccccc3c(=O)c2c(=O)n1Cc1ccco1 | / | / | 1 | -9 | / | 68*
O=C1c2ccccc2C(c2nnnn2-c2ccc3ccccc3c2)N1C1CC1 (centres undefined) | / | / | -5 | / | / | 1
Cc1ccc(C(=O)CSc2cc(C)nc(SCC(=O)c3ccccc3)n2)cc1 | 44* | 29 | 54* | -5 | -11 | 12
COc1ccc(C(=O)c2c(C(F)(F)F)oc3c2C(=O)c2ccccc2C3=O)cc1 | -29 | 49 | / | -2 | -26 | /
O=C(NCc1ccccc1)c1cc(C2CCCCN2S(=O)(=O)c2ccccc2)on1 (centres undefined) | / | / | -2 | / | / | 0
COc1ccc(-c2nc(N3CCCCCC3)sc2C(=O)c2ccccc2)cc1 | 36* | 39 | 80* | -6 | 56* | 42*
CC1CCCCN1CCNC(=O)C1CCN(S(=O)(=O)c2cccc3nsnc23)CC1 (centres undefined) | -17 | 34 | -39 | -3 | -1 | 2
O=C(COc1ccc(-c2ccccc2)cc1)N/N=C/c1ccccc1Br | 1 | 21 | 17 | 7 | -35 | 0
CC(C)[C@H](CN(N=O)[C@@H](Cc1ccccc1)CN(C)N=O)N(CCc1ccccc1)N=O | -37 | 27 | 15 | -6 | -27 | 22
CCN(CC(=O)Nc1c(F)cccc1F)C(=O)Cc1csc(-c2ccccc2)n1 | -30 | 63* | -6 | / | -10 | 10
CN(C(=O)COc1cc(=O)n(C)c2ccccc12)c1cccc(Cl)c1 | -5 | 19 | -17 | 13 | -16 | -1
COc1ccc(-n2c(SCC(=O)Nc3ccccc3)nnc2-c2ccc(NS(=O)(=O)c3ccc(C)cc3)cc2)cc1 | -13 | 18 | 53* | -8 | -15 | 9
